Reference: PMC3060995 (Peptides, 2011)

Experiments:
[1] = system: food intake in freely-feeding rats; test: 3-h IV infusion at dark onset, food intake in non-food-deprived rats; format: in vivo, rat (male Sprague-Dawley)
How it was run: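 Male Sprague-Dawley rats (350–500 g), housed individually on a 12:12-h light-dark cycle, had ad libitum ground chow. They were jugular-catheterised and tethered to infusion swivels. Each received a single 3-h jugular infusion per day of test compound or vehicle (0.15 M NaCl, 0.1% BSA). Food intake was recorded continuously from bowl weight. Rats with non-patent catheters (Brevital test) were excluded. Analysis used repeated-measures ANOVA with paired t-tests.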

[2] = system: food intake in freely-feeding rats; settings: cited from earlier work
[3] = 15 pmol/kg/min, 3-h IV infusion at dark onset, vs vehicle, 11–15 rats

Row | Substance | effect on food intake [1, 3] | effect on food intake ([1]; 50 pmol/kg/min, 3-h IV infusion at dark onset, vs vehicle, 11–16 rats) | effect on food intake ([1]; 150 pmol/kg/min, 3-h IV infusion at dark onset, vs vehicle, 11–16 rats) | reduction of 3-h food intake ([1]; 15 pmol/kg/min, 3-h jugular vein infusion beginning 15 min before dark onset, vs vehicle, 11–16 rats, group means) [%] | inhibition of 3-h food intake ([1]; 50 pmol/kg/min, 3-h jugular vein infusion beginning 15 min before dark onset, vs vehicle, 11–16 rats, group means) [%] | relative anorexigenic potency (comparison between PYY forms) ([1]; 3-h IV infusion at dark onset, rats) | approximate mean effective dose for inhibition of food intake ([2]; 3-h IV infusion at dark onset, rats, previously determined) [pmol/kg/min] | potency in reducing food intake relative to PYY(1–36)-NH2 ([2]; 3-h IV infusion during the early dark period, freely-feeding rats)
1 | peptide YY(1–36)-amide [PYY(1–36)-NH2] | significantly smaller effect | similarly reduced food in a dose-dependent manner | similarly reduced food in a dose-dependent manner | – | – | – | – | –
2 | peptide YY(3–36)-amide [PYY(3–36)-NH2] | significantly reduced food intake | – | – | 29 | 42 | more potent than Ser^13(PO3)-PYY(3–36)-NH2 | ~15 | an order of magnitude more potent
